# From ChEMBL document CHEMBL1142140, “Activity of ribavirin against Hantaan virus correlates with production of ribavirin-5'-triphosphate, not with inhibition of IMP dehydrogenase” (2007)
# Activity calls are given as the source filed them. The rule behind the calls is not given here.
# What was measured:
# [1] = test system: Vero; assay: Effect on metabolism of 10 ug/ml RBV in Vero E6 cells assessed as RBV-MP concentration at 10 ug/ml after 24 h; assay type: functional, Chlorocebus sabaeus
# In short: (§1)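 Vero E6 cells were given [3H]RBV for 24 h at 37°C, alone or with added MPA (experiment 1) or guanosine (experiment 2). Perchloric acid extracts were resolved on SAX HPLC, and RBV-MP and RBV-TP were quantified by counting 1-min fractions. Values are the mean ± SD of three measurements, and the experiment was repeated twice.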
# [2] = test system: Vero; assay: Inhibition of 1 ug/ml RBV-induced depression in intracellular GTP level in Vero E6 cells at 35 uM after 24 h; assay type: functional, cell-based; details: Chlorocebus sabaeus
# [3] = test system: Vero; assay: Inhibition of 40 ug/ml RBV-induced depression in intracellular GTP level in Vero E6 cells at 35 uM after 24 h; assay type: functional, cell-based; details: Chlorocebus sabaeus
# In short: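 Vero E6 cells were treated for 24 h with 40 μg/ml RBV, with or without 10 μg/ml guanosine. Acid-soluble (perchloric acid) extracts were run on SAX HPLC, and GTP and ATP were quantified by UV at 260 nm. Values are the mean of three measurements.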
# [4] = test system: Vero; assay: Inhibition of MPA effect on viral RNA in HTNV 76-118-infected Vero E6 cells at 35 uM; assay type: functional, cell-based; details: Hantaan virus
# [5] = test system: Vero; assay: Effect on metabolism of 40 ug/ml RBV in Vero E6 cells assessed as RBV-MP concentration at 10 ug/ml after 24 h; assay type: functional, Chlorocebus sabaeus; in short: as §1
# [6] = test system: Vero; assay: Effect on metabolism of 10 ug/ml RBV in Vero E6 cells assessed as RBV-TP concentration at 10 ug/ml after 24 h; assay type: functional, Chlorocebus sabaeus; in short: as §1
# [7] = test system: Vero; assay: Increase in GTP level in Vero E6 cells at 35 uM after 24 hr relative to control; assay type: functional, Chlorocebus sabaeus
# In short: (§2)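 Confluent 3-day-old Vero E6 cells incubated at 37°C with drug: 10 μg/ml RBV or 2.5 μg/ml MPA over a 0–72 h time course; RBV for 4 h; 10 μg/ml guanosine for 24 h. Ice-cold 0.5 M perchloric acid extracts neutralized with KOH, then SAX HPLC with an NH4H2PO4 gradient from pH 2.8 to 3.7. GTP and ATP read at 260 nm; mean of three measurements.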
# [8] = test system: Vero; assay: Effect on metabolism of 40 ug/ml RBV in Vero E6 cells assessed as RBV-TP concentration at 10 ug/ml after 24 h; assay type: functional, Chlorocebus sabaeus; in short: as §1
# [9] = test system: Vero; assay: Effect on metabolism of 10 ug/ml RBV in Vero E6 cells assessed as RBV-TP concentration at 1 ug/ml after 24 h; assay type: functional, Chlorocebus sabaeus; in short: as §1
# [10] = test system: Vero; assay: Effect on metabolism of 10 ug/ml RBV in Vero E6 cells assessed as RBV-TP concentration at 2 ug/ml after 24 h; assay type: functional, Chlorocebus sabaeus; in short: as §1
# [11] = test system: Vero; assay: Effect on metabolism of 40 ug/ml RBV in Vero E6 cells assessed as RBV-MP concentration at 1 ug/ml after 24 h; assay type: functional, Chlorocebus sabaeus; in short: as §1
# [12] = test system: Vero; assay: Effect on metabolism of 10 ug/ml RBV in Vero E6 cells assessed as RBV-MP concentration at 1 ug/ml after 24 h; assay type: functional, Chlorocebus sabaeus; in short: as §1
# [13] = test system: Vero; assay: Effect on metabolism of 40 ug/ml RBV in Vero E6 cells assessed as RBV-TP concentration at 1 ug/ml after 24 h; assay type: functional, Chlorocebus sabaeus; in short: as §1
# [14] = test system: Vero; assay: Effect on metabolism of 40 ug/ml RBV in Vero E6 cells assessed as RBV-TP concentration at 5 ug/ml after 24 h; assay type: functional, Chlorocebus sabaeus; in short: as §1
# [15] = test system: Vero; assay: Effect on metabolism of 10 ug/ml RBV in Vero E6 cells assessed as RBV-TP concentration at 5 ug/ml after 24 h; assay type: functional, Chlorocebus sabaeus; in short: as §1
# [16] = Inhibition of viral RNA levels in HTNV76-118-infected Vero E6 cells at 10 ug/ml; assay type: functional, Hantaan virus; details: Orthohantavirus hantanense, 76-118, Vero
# [17] = test system: Vero; assay: Effect on metabolism of 10 ug/ml RBV in Vero E6 cells assessed as RBV-MP concentration at 5 ug/ml after 24 h; assay type: functional, Chlorocebus sabaeus; in short: as §1
# [18] = test system: Vero; assay: Decrease in GTP level in Vero E6 cells at 40 ug/ml after 24 h; assay type: functional, Chlorocebus sabaeus; set-up: scale not given: the % may be the effect or the level left
# [19] = test system: Vero; assay: Decrease in GTP level in Vero E6 cells at 2.5 ug/ml; assay type: functional, Chlorocebus sabaeus; set-up: scale not given: the % may be the effect or the level left; in short: as §2
# [20] = test system: Vero; assay: Effect on metabolism of 40 ug/ml RBV in Vero E6 cells assessed as RBV-MP concentration at 2 ug/ml after 24 h; assay type: functional, Chlorocebus sabaeus; in short: as §1
# [21] = test system: Vero; assay: Effect on metabolism of 40 ug/ml RBV in Vero E6 cells assessed as RBV-TP concentration at 2 ug/ml after 24 h; assay type: functional, Chlorocebus sabaeus; in short: as §1
# [22] = test system: Vero; assay: Effect on metabolism of 10 ug/ml RBV in Vero E6 cells assessed as RBV-MP concentration at 2 ug/ml after 24 h; assay type: functional, Chlorocebus sabaeus; in short: as §1
# [23] = test system: Vero; assay: Effect on metabolism of 40 ug/ml RBV in Vero E6 cells assessed as RBV-MP concentration at 5 ug/ml after 24 h; assay type: functional, Chlorocebus sabaeus; in short: as §1
# [24] = test system: Vero; assay: Decrease in GTP level in Vero E6 cells at 10 ug/ml; assay type: functional, Chlorocebus sabaeus; set-up: scale not given: the % may be the effect or the level left; in short: as §2
# [25] = test system: Vero; assay: RBV metabolism in Vero E6 cells assessed as RBV-MP concentration at 40 ug/ml after 24 h; assay type: functional, Chlorocebus sabaeus; in short: as §1
# [26] = test system: Vero; assay: Decrease in GTP level in Vero E6 cells at 40 ug/ml after 4 h; assay type: functional, cell-based; details: Chlorocebus sabaeus; in short: as §2
# [27] = Inhibition of viral RNA levels in HTNV76-118-infected Vero E6 cells at 0.5 ug/ml; assay type: functional, Hantaan virus; details: Orthohantavirus hantanense, 76-118, Vero
# [28] = test system: Vero; assay: RBV metabolism in Vero E6 cells assessed as RBV-TP concentration at 40 ug/ml after 24 h; assay type: functional, Chlorocebus sabaeus; in short: as §1
# [29] = Inhibition of viral RNA levels in HTNV 76-118-infected Vero E6 cells at 40 ug/ml after 3 days; assay type: functional, Hantaan virus; details: Orthohantavirus hantanense, 76-118, Vero, 72 h
# [30] = test system: Vero; assay: RBV metabolism in Vero E6 cells assessed as RBV-TP concentration at 10 ug/ml after 24 h; assay type: functional, Chlorocebus sabaeus; in short: as §1
# [31] = test system: Vero; assay: RBV metabolism in Vero E6 cells assessed as RBV-MP concentration at 10 ug/ml after 24 h; assay type: functional, Chlorocebus sabaeus; in short: as §1
structure (smiles),measurement,setting,value
Nc1nc2c(ncn2[C@@H]2O[C@H](CO)[C@@H](O)[C@H]2O)c(=O)[nH]1 [GUANOSINE],Activity,[1],1.9 pmol
same,Activity,[2],Active
same,Activity,[3],Active
same,Activity,[4],Active
same,Activity,[5],8.6 pmol
same,Activity,[6],14 pmol
same,Activity,[7],145%
same,Activity,[8],65 pmol
COc1c(C)c2c(c(O)c1C/C=C(\C)CCC(=O)O)C(=O)OC2 [MYCOPHENOLIC ACID],Activity,[9],7.8 pmol
same,Activity,[10],6.8 pmol
same,Activity,[11],4.2 pmol
same,Activity,[12],1.3 pmol
same,Activity,[13],26 pmol
same,Activity,[14],26 pmol
same,Activity,[15],7 pmol
same,inhibition at 10 µg/mL,[16],-70%
same,Activity,[17],1.2 pmol
same,Activity,[18],80%
same,Activity,[19],90%
same,Activity,[20],3.8 pmol
same,Activity,[21],27 pmol
same,Activity,[22],1.3 pmol
same,Activity,[23],3.9 pmol
NC(=O)c1ncn([C@@H]2O[C@H](CO)[C@@H](O)[C@H]2O)n1 [RIBAVIRIN],Activity,[24],40%
same,Activity,[25],3.2 pmol
same,Activity,[26],Active
same,inhibition at 0.5 µg/mL,[27],-80%
same,Activity,[28],22 pmol
same,inhibition at 40 µg/mL,[29],99.9%
same,Activity,[18],50%
same,Activity,[30],6.5 pmol
same,Activity,[31],1.1 pmol
